# Experiments:
# Rattus norvegicus [1] = test: Distribution of Radioactivity in spleen of Fisher 344 Rats by intravenous administration of compound after 5 minutes expressed as dose/gram; type: ADME, organism-based; conditions: in vivo
# Procedure, shortened: (§1)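 Female Fischer 344 rats, 10-12 weeks old (170-200 g), food and water ad libitum; four rats per time point. About 6.3 μCi given in 0.05 mL saline (pH 7.4, filtered) by lateral tail vein under ether anesthesia. Tissues sampled at 5 min, 1 h, 4 h or 1 day. %ID/g computed from injectate standards; mean and range given.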
# Mus musculus [2] = test: Distribution of Radioactivity in blood of CD-1 Mice by intravenous administration of compound after 1 hr expressed as dose/gram; type: ADME, organism-based; conditions: in vivo
# Procedure, shortened: (§2)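 Female CD-1 mice, 7 1/2 weeks old (25-29 g), fed and watered ad libitum. Agent given in physiological saline, pH adjusted to 7.4 and filtered, by lateral tail vein injection under ether anesthesia. Tissues collected at 5 min, 1 h, 4 h and 1 day. Injectate samples counted as standard; results as mean % injected dose/g with range.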
# Mus musculus [3] = test: Distribution of Radioactivity in lungs of CD-1 Mice by intravenous administration of compound after 5 minutes expressed as dose/gram; type: ADME, organism-based, Lung; conditions: in vivo; procedure, shortened: as §2
# Rattus norvegicus [4] = test: Distribution of Radioactivity in spleen of Fisher 344 Rats by intravenous administration of compound after 4 hour expressed as dose/gram; type: ADME, organism-based; conditions: in vivo; procedure, shortened: as §1
# Rattus norvegicus [5] = test: Distribution of Radioactivity in adrenals of Fisher 344 Rats by intravenous administration of compound after 1 hour expressed as dose/gram; type: ADME, organism-based, Adrenal gland; conditions: in vivo
# Procedure, shortened: (§3)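 Female Fischer 344 rats, 10-12 weeks old (170-200 g), fed and watered ad libitum; four rats per time point. Each received ~6.3 μCi in 0.05 mL saline (pH 7.4, filtered), given by lateral tail vein under ether anesthesia. Tissues taken at 5 min, 1 h, 4 h and 1 day. Injectate standards used; values as mean % injected dose/g with range.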
# Rattus norvegicus [6] = test: Distribution of Radioactivity in thymus of Fisher 344 Rats by intravenous administration of compound after 1 day expressed as dose/gram; type: ADME, organism-based; conditions: in vivo, 24 h; procedure, shortened: as §1
# Rattus norvegicus [7] = test: Distribution of Radioactivity in spleen of Fisher 344 Rats by intravenous administration of compound after 1 day expressed as dose/gram; type: ADME, organism-based; conditions: in vivo, 24 h; procedure, shortened: as §1
# Mus musculus [8] = test: Distribution of Radioactivity in spleen of CD-1 Mice by intravenous administration of compound after 4 hr expressed as dose/gram; type: ADME, organism-based; conditions: in vivo
# Procedure, shortened: (§4)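 Female CD-1 mice, 7 1/2 weeks old (25-29 g), fed and watered ad libitum. Radiotracer in physiological saline, pH 7.4, filtered, injected via lateral tail vein under ether anesthesia. Tissues taken at 5 min, 1 h, 4 h or 1 day. Percent injected dose per gram calculated against assayed samples of the injected solution; mean with range reported.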
# Mus musculus [9] = test: Distribution of Radioactivity in pancreas of CD-1 Mice by intravenous administration of compound after 1 day expressed as dose/gram; type: ADME, organism-based; conditions: in vivo, 24 h; procedure, shortened: as §2
# Rattus norvegicus [10] = test: Distribution of Radioactivity in adrenals of Fisher 344 Rats by intravenous administration of compound after 1 day expressed as dose/gram; type: ADME, organism-based, Adrenal gland; conditions: in vivo, 24 h; procedure, shortened: as §3
# Rattus norvegicus [11] = test: Distribution of Radioactivity in kidneys of Fisher 344 Rats by intravenous administration of compound after 1 hour expressed as dose/gram; type: ADME, organism-based, Kidney; conditions: in vivo; procedure, shortened: as §3
# Mus musculus [12] = test: Distribution of Radioactivity in kidneys of CD-1 Mice by intravenous administration of compound after 5 minutes expressed as dose/gram; type: ADME, organism-based, Kidney; conditions: in vivo; procedure, shortened: as §2
# Mus musculus [13] = test: Distribution of Radioactivity in blood of CD-1 Mice by intravenous administration of compound after 5 minutes expressed as dose/gram; type: ADME, organism-based; conditions: in vivo; procedure, shortened: as §2
# Rattus norvegicus [14] = test: Distribution of Radioactivity in thymus of Fisher 344 Rats by intravenous administration of compound after 5 minutes expressed as dose/gram; type: ADME, organism-based; conditions: in vivo; procedure, shortened: as §1
# Mus musculus [15] = test: Distribution of Radioactivity in liver of CD-1 Mice by intravenous administration of compound after 1 day expressed as dose/gram; type: ADME, organism-based; conditions: in vivo, 24 h; procedure, shortened: as §2
# Mus musculus [16] = test: Distribution of Radioactivity in small intestine of CD-1 Mice by intravenous administration of compound after 4 hr expressed as dose/gram; type: ADME, organism-based; conditions: in vivo; procedure, shortened: as §4
# Mus musculus [17] = test: Distribution of Radioactivity in small intestine of CD-1 Mice by intravenous administration of compound after 1 day expressed as dose/gram; type: ADME, organism-based; conditions: in vivo, 24 h; procedure, shortened: as §2
# Rattus norvegicus [18] = test: Distribution of Radioactivity in kidneys of Fisher 344 Rats by intravenous administration of compound after 5 minutes expressed as dose/gram; type: ADME, organism-based, Kidney; conditions: in vivo; procedure, shortened: as §3
# Rattus norvegicus [19] = test: Distribution of Radioactivity in stomach of Fisher 344 Rats by intravenous administration of compound after 4 hour expressed as dose/gram; type: ADME, organism-based; conditions: in vivo; procedure, shortened: as §1
# Mus musculus [20] = test: Distribution of Radioactivity in thymus of CD-1 Mice by intravenous administration of compound after 4 hr expressed as dose/gram; type: ADME, organism-based; conditions: in vivo; procedure, shortened: as §4
# Rattus norvegicus [21] = test: Distribution of Radioactivity in lungs of Fisher 344 Rats by intravenous administration of compound after 5 minutes expressed as dose/gram; type: ADME, organism-based, Lung; conditions: in vivo; procedure, shortened: as §3
# Mus musculus [22] = test: Distribution of Radioactivity in liver of CD-1 Mice by intravenous administration of compound after 1 hr expressed as dose/gram; type: ADME, organism-based; conditions: in vivo; procedure, shortened: as §2
# Mus musculus [23] = test: Distribution of Radioactivity in adrenals of CD-1 Mice by intravenous administration of compound after 1 hr expressed as dose/gram; type: ADME, organism-based, Adrenal gland; conditions: in vivo; procedure, shortened: as §2
# Rattus norvegicus [24] = test: Distribution of Radioactivity in blood of Fisher 344 Rats by intravenous administration of compound after 1 hour expressed as dose/gram; type: ADME, organism-based; conditions: in vivo; procedure, shortened: as §3
# Mus musculus [25] = test: Distribution of Radioactivity in stomach of CD-1 Mice by intravenous administration of compound after 1 hr expressed as dose/gram; type: ADME, organism-based; conditions: in vivo; procedure, shortened: as §4
# Rattus norvegicus [26] = test: Distribution of Radioactivity in pancreas of Fisher 344 Rats by intravenous administration of compound after 1 hour expressed as dose/gram; type: ADME, organism-based; conditions: in vivo; procedure, shortened: as §3
# Rattus norvegicus [27] = test: Distribution of Radioactivity in blood of Fisher 344 Rats by intravenous administration of compound after 5 minutes expressed as dose/gram; type: ADME, organism-based; conditions: in vivo; procedure, shortened: as §3
# Rattus norvegicus [28] = test: Distribution of Radioactivity in thymus of Fisher 344 Rats by intravenous administration of compound after 4 hour expressed as dose/gram; type: ADME, organism-based; conditions: in vivo; procedure, shortened: as §1
# Rattus norvegicus [29] = test: Distribution of Radioactivity in blood of Fisher 344 Rats by intravenous administration of compound after 1 day expressed as dose/gram; type: ADME, organism-based; conditions: in vivo, 24 h; procedure, shortened: as §3
# Mus musculus [30] = test: Distribution of Radioactivity in blood of CD-1 Mice by intravenous administration of compound after 4 hour expressed as dose/gram; type: ADME, organism-based; conditions: in vivo; procedure, shortened: as §2
# Mus musculus [31] = test: Distribution of Radioactivity in lungs of CD-1 Mice by intravenous administration of compound after 4 hour expressed as dose/gram; type: ADME, organism-based, Lung; conditions: in vivo; procedure, shortened: as §2
# Rattus norvegicus [32] = test: Distribution of Radioactivity in spleen of Fisher 344 Rats by intravenous administration of compound after 1 hour expressed as dose/gram; type: ADME, organism-based; conditions: in vivo; procedure, shortened: as §1
# Mus musculus [33] = test: Distribution of Radioactivity in liver of CD-1 Mice by intravenous administration of compound after 4 hour expressed as dose/gram; type: ADME, organism-based; conditions: in vivo; procedure, shortened: as §2
# Mus musculus [34] = test: Distribution of Radioactivity in small intestine of CD-1 Mice by intravenous administration of compound after 5 minutes expressed as dose/gram; type: ADME, organism-based; conditions: in vivo; procedure, shortened: as §4
# Rattus norvegicus [35] = test: Distribution of Radioactivity in stomach of Fisher 344 Rats by intravenous administration of compound after 5 minutes expressed as dose/gram; type: ADME, organism-based; conditions: in vivo; procedure, shortened: as §1
# Rattus norvegicus [36] = test: Distribution of Radioactivity in liver of Fisher 344 Rats by intravenous administration of compound after 1 hour expressed as dose/gram; type: ADME, organism-based; conditions: in vivo; procedure, shortened: as §3
# Mus musculus [37] = test: Distribution of Radioactivity in adrenals of CD-1 Mice by intravenous administration of compound after 1 day expressed as dose/gram; type: ADME, organism-based, Adrenal gland; conditions: in vivo, 24 h; procedure, shortened: as §2
# Rattus norvegicus [38] = test: Distribution of Radioactivity in stomach of Fisher 344 Rats by intravenous administration of compound after 1 hour expressed as dose/gram; type: ADME, organism-based; conditions: in vivo; procedure, shortened: as §1
substance,measurement,setting,value
"beta-[103,106Ru]Ruthenocenylalanine",Injected,Rattus norvegicus [1],0.355%
same,Injected,Mus musculus [2],1.039%
same,Injected,Mus musculus [3],3.603%
same,Injected,Rattus norvegicus [4],0.062%
same,Injected,Rattus norvegicus [5],0.141%
same,Injected,Rattus norvegicus [6],0.024%
same,Injected,Rattus norvegicus [7],0.065%
same,Injected,Mus musculus [8],0.206%
same,Injected,Mus musculus [9],0.067%
same,Injected,Rattus norvegicus [10],0.044%
same,Injected,Rattus norvegicus [11],2.717%
same,Injected,Mus musculus [12],15.745%
same,Injected,Mus musculus [13],6.768%
same,Injected,Rattus norvegicus [14],0.335%
same,Injected,Mus musculus [15],0.508%
same,Injected,Mus musculus [16],0.367%
same,Injected,Mus musculus [17],0.059%
same,Injected,Rattus norvegicus [18],5.44%
same,Injected,Rattus norvegicus [19],0.028%
same,Injected,Mus musculus [20],0.195%
same,Injected,Rattus norvegicus [21],1.123%
same,Injected,Mus musculus [22],1.784%
same,Injected,Mus musculus [23],1.054%
same,Injected,Rattus norvegicus [24],0.698%
same,Injected,Mus musculus [25],0.326%
same,Injected,Rattus norvegicus [26],0.299%
same,Injected,Rattus norvegicus [27],1.949%
same,Injected,Rattus norvegicus [28],0.035%
same,Injected,Rattus norvegicus [29],0.051%
same,Injected,Mus musculus [30],0.22%
same,Injected,Mus musculus [31],0.47%
same,Injected,Rattus norvegicus [32],0.14%
same,Injected,Mus musculus [33],1.01%
same,Injected,Mus musculus [34],1.739%
same,Injected,Rattus norvegicus [35],0.243%
same,Injected,Rattus norvegicus [36],1.27%
same,Injected,Mus musculus [37],0.556%
same,Injected,Rattus norvegicus [38],0.081%
